According to article PMC6718200 (Bioorganic & medicinal chemistry, 2018):

Columns and labels:
SW620 [1] = assay: Western blotting analysis; format: cell-based, human; settings: SW620, 0, 25, 50, 75 μM, 48 h
In short: (§1)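 Cells were treated with test compound at 0, 25, 50 and 75 μM for 48 h and lysed in RIPA with protease and phosphatase inhibitors; protein was quantified by BCA. 50 µg lysate was run on 8–15% SDS-PAGE and transferred to PVDF. Blocking was 5% BSA/TBST for 2 h at RT; primary antibodies overnight at 4 °C; HRP secondary 1:10000 for 1 h. Detection by ECL, with tubulin as loading control and densitometry. Three independent experiments; mean ± SD.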

HT29 [2] = assay: Hoechst 33342 staining; format: cell-based, human; settings: HT29, 0, 25, 50, 75 μM, 48 h
In short: (§2)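 Chromatin-condensation assay. HT29 (McCoy's 5a) and SW620 (high-glucose DMEM), each with 10% FBS, were seeded into 24-well plates. They were treated with the test compound at 0, 25, 50 or 75 μM for 48 h, then fixed in 4% paraformaldehyde for 20 min and washed with PBS. Cells were stained with Hoechst 33342 for 15 min at 37 °C. Condensed-chromatin apoptotic cells were scored by fluorescence microscopy.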

HT29 [3] = assay: BrdU assay; format: cell-based, human; settings: HT29, 0, 25, 50, 75 μM, 48 h
In short: (§3)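 Cells at 80% confluence were seeded at 20,000 per well and exposed to test compound at 0, 25, 50 and 75 μM for 48 h. They were pulsed with 10 μM BrdU for 2 h, fixed in paraformaldehyde, treated with 2 M HCl for 30 min, and blocked with 10% goat serum for 30 min at 37 °C. Staining used rat anti-BrdU (1:2000, overnight, 4 °C), then […] (1:2000, 120 min, RT), then DAPI at 300 nM. The % BrdU-positive cells was scored by fluorescence microscopy. Three independent experiments; mean ± SD.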

SW620 [4] = assay: Cell cycle analysis by flow cytometry; format: cell-based, human; settings: SW620, 0, 25, 50, 75 μM, 48 h
In short: (§4)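 Cells were cultured in 10% FBS at 37 °C and 5% CO2 (HT29 in McCoy's 5a, SW620 in high-glucose DMEM). At 80% confluence they were seeded into 6-well plates and exposed to the test compound at 0, 25, 50 or 75 μM for 48 h. Cells were washed in cold PBS and fixed in 70% ethanol at 4 °C for 24 h. They were stained with PI plus RNase A for 30 min at 37 °C in the dark, then analysed by flow cytometry. Three independent experiments.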

HT29 [5] = assay: Colony formation assay; format: cell-based, human; settings: HT29, exposure for two weeks
HT29 [6] = assay: Cell cycle analysis by flow cytometry; format: cell-based, human; settings: HT29, 0, 25, 50, 75 μM, 48 h
In short: as §4

SW620 [7] = assay: Hoechst 33342 staining; format: cell-based, human; settings: SW620, 0, 25, 50, 75 μM, 48 h
In short: as §2

FHC cell lines = assay: MTT assay, growth inhibition in immortalized colorectal cells; format: cell-based; settings: Homo sapiens, read-out: GI50 FHC
In short: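 MTT format: 3 × 10³ cells per well, 24 h pre-incubation, then test compound at 0–200 μM (final, from DMSO stocks) for 12, 24, 48 or 72 h. MTT at 0.5 mg/mL final for 4 h; formazan dissolved in DMSO; A570. GI50 was fitted from growth-inhibition curves, three independent experiments in sextuplicate.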

97-kinase panel = 97-kinase panel screen; format: binding; settings: read-out: Kd, all tested kinases
SW620 [8] = assay: Apoptosis assessment, PI/annexin V-FITC flow cytometry; format: cell-based, human; settings: SW620, 0, 25, 50, 75 μM, 48 h
In short: (§5)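 Cells were grown in 10% FBS medium at 37 °C and 5% CO2: HT29 in McCoy's 5a, SW620 in high-glucose DMEM. They were treated with the test compound at 0, 25, 50 or 75 μM for 48 h. Attached and floating cells were pooled, washed twice in cold PBS and stained with annexin V-FITC/PI for 15 min at room temperature. The apoptotic fraction was read by flow cytometry. Three independent experiments, mean ± SD, two-tailed t-test.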

SW620 [9] = assay: Colony formation assay; format: cell-based, human; settings: SW620, exposure for two weeks
HT29 [10] = assay: Western blotting analysis; format: cell-based, human; settings: HT29, 0, 25, 50, 75 μM, 48 h
In short: as §1

SW620 [11] = assay: BrdU assay; format: cell-based, human; settings: SW620, 0, 25, 50, 75 μM, 48 h
In short: as §3

HT29 [12] = assay: Apoptosis assessment, PI/annexin V-FITC flow cytometry; format: cell-based, human; settings: HT29, 0, 25, 50, 75 μM, 48 h
In short: as §5

## CC(C)CN(C(=O)c1cccnc1)c1c2ccccc2c(=O)n2c1[nH]c1ccccc12 [Compound 7g]
SW620 [1]
  BCL-2 protein level: decreased
  CDK1 level: decreased
  MCL-1 protein level: decreased
  PARP activation: significantly increased
  PTEN level: increase in a concentration-dependent manner
  cyclin B1 level: decreased
  p21 level: increased
  p53 level: increased
  p-4E-BP1 level: decreased
  p-AKT level: decreased
  p-mTOR level: decreased
  total expression levels of AKT, mTOR and 4E-BP1: hadn’t effect
HT29 [2]
  number of apoptosis bodies: increased in a concentration-dependent manner
HT29 [3]
  proliferation (BrdU immunofluorescence): inhibited the proliferation
SW620 [4]
  average G2/M proportion: increased in a concentration-dependent manner
HT29 [5]
  colony size and numbers: dramatically reduced
HT29 [6]
  average G2/M proportion: increased in a concentration-dependent manner
SW620 [7]
  number of apoptosis bodies: increased in a concentration-dependent manner
FHC cell lines
  GI50: > 200 µM
97-kinase panel
  Kd: > 5 µM
SW620 [8]
  percentage of cells undergoing apoptosis: increased in a concentration-dependent manner
SW620 [9]
  colony size and numbers: dramatically reduced
HT29 [10]
  BCL-2 protein level: decreased
  CDK1 level: decreased
  MCL-1 protein level: decreased
  PARP activation: significantly increased
  PTEN level: increase in a concentration-dependent manner
  cyclin B1 level: decreased
  p21 level: increased
  p53 level: increased
  p-4E-BP1 level: decreased
  p-AKT level: decreased
  p-mTOR level: decreased
  total expression levels of AKT, mTOR and 4E-BP1: hadn’t effect
SW620 [11]
  proliferation (BrdU immunofluorescence): inhibited the proliferation
HT29 [12]
  percentage of cells undergoing apoptosis: increased in a concentration-dependent manner
